Converted amounts (≈) assume the structure as drawn.

What all share (assay type): functional, cell-based
One experiment has as its system HT-29. Briefly: Cytotoxicity against human HT-29 cells after 48 hrs by MTT assay. The note with it: HT-29, 48 h. An outline of the steps: (§1)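 Cells seeded at 8000–10,000 viable cells/well and left 48 h to attach, then exposed to a range of compound concentrations for a further 48–96 h, depending on the cell line's cycle. After a PBS wash, MTT was added and the formazan was dissolved in DMSO. Absorbance was read at 550 nm against 690 nm reference. IC50 was obtained by linear regression from two independent experiments in triplicate (mean ± SD). Methotrexate served as reference.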

Another experiment concerns Caco-2. Briefly: Cytotoxicity against human Caco-2 cells after 48 hrs by MTT assay. Particulars: Caco-2, 48 h. An outline of the steps: as §1
Another experiment has as its system T47D. Briefly: Cytotoxicity against human T47D cells after 48 hrs by MTT assay. An outline of the steps:
as §1
(Tetrazolium assays rely on reduction of a dye to a coloured formazan, in cell work by metabolically active cells.)

Broadly, the IC50 is the concentration that inhibits the measured activity by half. Regarding `O=C(Cc1cccc(Cl)c1)NCc1ccc(-c2nc(C(=O)N3CCCCC3)cs2)cc1`, the IC50 in the experiment with HT-29 was determined as 64.3 µg/mL (≈ 142 µM); in the experiment with Caco-2, 155 µg/mL (≈ 341 µM); with T47D, 37.6 µg/mL (≈ 82.9 µM).

Regarding `COc1ccc(CC(=O)NCc2ccc(-c3nc(C(=O)N4CCCCC4)cs3)cc2)cc1`, the IC50 with HT-29 was above 1000 µg/mL; in the experiment with Caco-2, 1.88 µg/mL (≈ 4.18 µM); with T47D, 21.6 µg/mL (≈ 48 µM).

Turning to `O=C(Cc1ccc(Br)cc1)NCc1ccc(-c2nc(C(=O)N3CCCCC3)cs2)cc1`, the IC50 turned out to be 45.3 µg/mL (≈ 90.8 µM) in the experiment with HT-29, 52 µg/mL (≈ 104 µM) in the experiment on Caco-2 and 29.5 µg/mL (≈ 59.1 µM) with T47D.

As for `CN(Cc1cnc2nc(N)nc(N)c2n1)c1ccc(C(=O)N[C@@H](CCC(=O)O)C(=O)O)cc1` [METHOTREXATE], the IC50 was 0.23 µg/mL (≈ 0.506 µM) in the experiment on HT-29, 0.32 µg/mL (≈ 0.704 µM) with Caco-2 and 0.16 µg/mL (≈ 0.352 µM) with T47D.

Consider `O=C(Cc1ccc(Cl)cc1)NCc1ccc(-c2nc(C(=O)N3CCCCC3)cs2)cc1`, for which the IC50 in the experiment with HT-29 came to 5.37 µg/mL (≈ 11.8 µM); in the experiment on Caco-2 it was 89.9 µg/mL (≈ 198 µM); in the experiment on T47D, 11.8 µg/mL (≈ 26 µM).

With `COc1ccccc1CC(=O)NCc1ccc(-c2nc(C(=O)N3CCCCC3)cs2)cc1`, the IC50 came out at 4.46 µg/mL (≈ 9.92 µM) in the experiment on HT-29, 28.1 µg/mL (≈ 62.4 µM) with Caco-2 and 6.83 µg/mL (≈ 15.2 µM) in the experiment on T47D.

As for `O=C(Cc1cccc(F)c1)NCc1ccc(-c2nc(C(=O)N3CCCCC3)cs2)cc1`, the IC50 worked out at 9.84 µg/mL (≈ 22.5 µM) in the experiment on HT-29, 4.32 µg/mL (≈ 9.87 µM) with Caco-2 and 2.02 µg/mL (≈ 4.62 µM) in the experiment with T47D.

`O=C(Cc1ccccc1Cl)NCc1ccc(-c2nc(C(=O)N3CCCCC3)cs2)cc1`: the IC50 in the experiment with HT-29 was found to be 26.8 µg/mL (≈ 59 µM); with Caco-2, 12.8 µg/mL (≈ 28.1 µM); in the experiment on T47D, 24.3 µg/mL (≈ 53.4 µM).

With `O=C(Cc1ccc(F)cc1)NCc1ccc(-c2nc(C(=O)N3CCCCC3)cs2)cc1`, the IC50 was 52 µg/mL (≈ 119 µM) in the experiment on HT-29, 114 µg/mL (≈ 260 µM) with Caco-2 and 14.2 µg/mL (≈ 32.4 µM) in the experiment with T47D.

For the molecule `O=C(Cc1ccccc1F)NCc1ccc(-c2nc(C(=O)N3CCCCC3)cs2)cc1`, the figures for the IC50 in the experiment with HT-29, in the experiment on Caco-2 and in the experiment on T47D were above 1000 µg/mL, 18.1 µg/mL (≈ 41.4 µM) and 18.8 µg/mL (≈ 43 µM), respectively.

Consider `COc1cccc(CC(=O)NCc2ccc(-c3nc(C(=O)N4CCCCC4)cs3)cc2)c1`, for which the IC50 with HT-29 was 447 µg/mL (≈ 995 µM); in the experiment with Caco-2 it was 41.1 µg/mL (≈ 91.4 µM); in the experiment with T47D it was 40.3 µg/mL (≈ 89.6 µM).
